# Published values collected from several papers.
Structure (SMILES),tested on,test,system,setting,endpoint,result
CCCCCCn1c(-c2cccc(Cl)c2)n[nH]c1=S,HepG2,"cell growth or viability, resazurin",,"10 µM, 24 h",viability,103%
O=C(c1ccc(Oc2ccccc2)cc1Cl)c1c[nH]c2ncnc(N[C@@H]3CC[C@@H](CO)OC3)c12,,,"cynomolgus monkey, plasma","oral, 10 mg/kg, single dose",AUC(0-t),82700 ng·h/mL
CN(C(=O)n1cnc(-c2ccc[n+]([O-])c2)c1)C1CCCCC1,,,"male cynomolgus monkey, plasma","oral, 0.3 mg/kg",AUC(0-t),452 ng·h/mL
Nc1cc(CNC(=O)c2cc3[nH]ccc3cc2Cl)cc(C(F)(F)F)c1,HEK-293T,cell growth or viability,,"100 µM, 24 h",viability,< 50%
COc1ccc2c(c1)c1c(n2CO)CN2CCc3cc(OCc4ccccc4)c(OC)cc3C2C1 (centres unmarked),HepG2,cell growth or viability,,"5 µM, 24 h",viability,100%
CCOP(=O)(OCC)[C@@H]1C[C@@H](n2cc(-c3ccccc3F)nn2)ON1C,human T-lymphocyte,cell growth or viability,,72 h,CC50,> 250 µM
c1ccc(-c2nc(N3CCC(c4ccccn4)C3)c3ccccc3n2)nc1 (centres unmarked),,,"female BALB/c mouse, plasma","oral, 12.5 mg/kg",MRT(0-inf),5.9 h
COc1ccc(CCN2CCC(Nc3nc4ccccc4n3Cc3ccc(F)cc3)CC2)cc1,HepG2,"cell growth or viability, resazurin",,"100 µM, 24 h",viability,2%
COc1cc(OC)c2nccc(N3CCc4c(cc(Cn5ccnc5)cc4-c4cn(C)nc4C(F)(F)F)C3=O)c2c1,,,"male CD-1 mouse, plasma","intravenous, 3 mg/kg",MRT(0-inf),0.5 h
COc1ccc2c(c1)c1c(n2CO)CN2CCc3cc(OC)c(OCC(F)(F)F)cc3C2C1 (centres unmarked),HepG2,cell growth or viability,,"20 µM, 24 h",viability,74.7%
CCc1cc(C(=O)NC)c2nccc(N3CCc4c(cc(Cn5ccnc5)cc4-c4cn(C)nc4C(F)(F)F)C3=O)c2c1,,,"male CD-1 mouse, plasma","oral, 50 mg/kg",MRT(0-inf),3.1 h
CCOP(=O)(OCC)[C@@H]1C[C@@H](n2cc(-c3ccccc3)nn2)ON1C (racemic),human T-lymphocyte,cell growth or viability,,72 h,CC50,> 250 µM
COc1ccc2nccc(N3CCc4c(cc(Cn5ccnc5)cc4-c4cn(C)nc4C(F)(F)F)C3=O)c2c1,,,"male CD-1 mouse, plasma","intravenous, 3 mg/kg",MRT(0-inf),0.6 h
CCN(CC)C(=O)[C@@]1(c2ccccc2)C[C@H]1CN,,,"male cynomolgus monkey, plasma","oral, 30 mg/kg",AUC(0-t),40000 ng·h/mL
